Screening results as filed in PubChem.
KCNQ1 pot – potentiators or activators of KCNQ1 channel, primary screen, cell-based, thallium flux, high-throughput. Potassium voltage-gated channel subfamily KQT member 1 (Homo sapiens), P51787. CHO-K1 KCNQ1, thallium flux FluxOR fluorescence; stronger effect = higher value. B-score at 10 µM. hit rate 0.35% among 310,000. AID 2648, 2010;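 active means fluorescence ratio B-score, a plate-corrected score, at least three library SD, with initial intensity B-score within 5 SD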
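Assay system: stable KCNQ1 CHO-K1 line; medium: assay buffer, equal DMSO in all wells; timing: 90 min dye loading and 20 min compound exposure, both at room temperature; technique: kinetic FluxOR thallium fluorescence, 10-s 1-Hz baseline, 110-s post-stimulus read; read-out basis: B score of baseline-normalized fluorescence ratio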
Kir21 block – inhibitors of mouse Kir2.1 inward-rectifier potassium channel; hit rate 0.85% among 310,000; HEK293-Kir2.1, FluxOR thallium flux fluorescence; stronger effect = lower value; AID 1672, 2009; Inward rectifier potassium channel 2 (Mus musculus), P35561; B-score at 10 µM;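 active means fluorescence ratio B-score at or below minus 3 SD of library scores, with starting-brightness B-score within 2 SD, cut at about -4.2 in these data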;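 further: channel flux triggered by added potassium and thallium sulfate stimulus; B-score of peak minus minimum fluorescence over baseline after thallium stimulus; more negative B-score means stronger Kir2.1 block with less thallium influx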
KCNK9 block – KCNK9 potassium channel inhibitors, primary screen, HEK293 cells, thallium flux. Potassium channel subfamily K member 9 (Homo sapiens), Q9NPC2. FluxOR thallium flux fluorescence; stronger effect = lower value. B-score at 10 µM. hit rate 1.2% among 310,000;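 active means ratio B-score over 3 SD below the library mean, with starting fluorescence within 5 SD of its mean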;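 further: negative B-score means less thallium flux so channel inhibition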
KCNK3 block – human KCNK3 channel inhibitors, primary screen, CHO cells, FluxOR thallium flux, B-score; FluxOR fluorescence; stronger effect = lower value; B-score at 10 µM; hit rate 0.84% among 340,000;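 active means B-score under library mean minus 4 SD, starting fluorescence ratio at most library mean plus 5 SD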;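 further: more negative B-score means stronger inhibition of thallium flux through KCNK3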
KCNQ1 inh – inhibitors of human KCNQ1 channel, primary screen, cell-based, thallium flux, high-throughput | Potassium voltage-gated channel subfamily KQT member 1 (Homo sapiens), P51787 | hit rate 1.3% among 310,000 | B-score at 10 µM | AID 2642, 2010 | CHO-K1 KCNQ1, FluxOR thallium flux fluorescence; stronger effect = higher value;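 active means compounds whose thallium flux B-score, printed positive for inhibition, exceeds three library SD while starting fluorescence stays within three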;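 further: channel opened by potassium depolarization with thallium stimulus after 20 min compound exposure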
hERG rescue – hERG rescue from dofetilide block, primary screen, cell-based, CHO-hERG, FluxOR thallium flux, dofetilide IC70; dofetilide IC70 present; hit rate 0.51% among 310,000; activation (rescue from dofetilide block), less the hit threshold, % at 10 µM; AID 1511, 2009; Voltage-gated inwardly rectifying potassium channel KCNH2 (Homo sapiens), Q12809;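 active means activation above the mean of controls blocked by dofetilide plus 5 SD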;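 further: thallium influx through hERG after potassium depolarization seen as dye fluorescence rise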
Target sequence (Q12809 whole entry, looked up): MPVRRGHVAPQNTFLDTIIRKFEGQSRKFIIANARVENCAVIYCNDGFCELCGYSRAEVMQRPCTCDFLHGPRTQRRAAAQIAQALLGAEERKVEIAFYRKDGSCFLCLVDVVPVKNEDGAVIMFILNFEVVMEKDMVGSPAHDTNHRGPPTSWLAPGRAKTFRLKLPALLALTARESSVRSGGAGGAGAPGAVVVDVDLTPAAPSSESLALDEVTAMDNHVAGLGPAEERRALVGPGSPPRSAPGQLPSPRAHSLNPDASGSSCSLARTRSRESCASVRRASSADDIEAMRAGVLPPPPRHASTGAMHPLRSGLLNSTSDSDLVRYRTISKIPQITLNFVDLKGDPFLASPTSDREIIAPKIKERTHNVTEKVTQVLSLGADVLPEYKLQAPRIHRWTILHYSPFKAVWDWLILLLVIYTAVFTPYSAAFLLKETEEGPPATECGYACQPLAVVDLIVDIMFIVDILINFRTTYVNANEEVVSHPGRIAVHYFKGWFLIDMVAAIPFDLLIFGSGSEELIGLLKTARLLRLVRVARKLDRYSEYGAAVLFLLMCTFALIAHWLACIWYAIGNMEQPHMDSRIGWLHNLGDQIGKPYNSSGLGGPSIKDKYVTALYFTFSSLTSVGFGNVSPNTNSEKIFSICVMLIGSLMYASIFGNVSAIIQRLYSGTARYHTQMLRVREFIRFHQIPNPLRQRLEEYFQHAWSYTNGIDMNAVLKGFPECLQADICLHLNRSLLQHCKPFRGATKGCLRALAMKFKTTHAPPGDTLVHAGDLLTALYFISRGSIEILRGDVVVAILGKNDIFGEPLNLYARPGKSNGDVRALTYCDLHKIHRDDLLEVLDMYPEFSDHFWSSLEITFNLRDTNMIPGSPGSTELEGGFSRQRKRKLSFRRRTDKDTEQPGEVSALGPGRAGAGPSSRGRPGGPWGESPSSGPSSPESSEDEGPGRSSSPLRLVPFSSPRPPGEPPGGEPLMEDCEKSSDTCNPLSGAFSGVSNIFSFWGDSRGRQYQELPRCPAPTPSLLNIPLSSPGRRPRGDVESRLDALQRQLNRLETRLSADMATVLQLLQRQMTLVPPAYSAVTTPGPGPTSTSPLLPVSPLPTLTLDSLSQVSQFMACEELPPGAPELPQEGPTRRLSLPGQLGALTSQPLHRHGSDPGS
KCNQ1 inh valid – KCNQ1 potassium channel inhibitors, confirmation, cell-based, Tl flux, duplicate. shares compounds with KCNQ1 inh. KCNQ1 cell line, FluxOR thallium flux fluorescence. inhibition, % at 10 µM. hit rate 93% among 1,600. AID 588353, 2011;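 active means primary screen active, with duplicate mean exceeding buffer control mean plus 3 SD of buffer wells, cut at about 28% in these data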
CHO KCNQ1 ctr – thallium flux effects in parental CHO cells, counter-screen for KCNQ1 inhibitor project, cell-based, Tl flux | shares compounds with KCNQ1 inh | parental CHO-K1, FluxOR thallium flux fluorescence ratio; stronger effect = lower value; zero means no signal rise above baseline | fluorescence ratio (Tl flux) at 10 µM | hit rate 21% among 1,600;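 active means mean of duplicate thallium-flux fluorescence ratios in parental host cells more than 5 SD below the buffer control mean, cut at about 0.38 in these data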;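 further: ratio is peak minus minimum fluorescence divided by baseline fluorescence; actives read low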
KCNQ1 ephys val – KCNQ1 channel inhibitors, confirmation, orthogonal assay, cell-based, automated electrophysiology | shares compounds with KCNQ1 inh | KCNQ1-CHO cells, automated patch clamp current | calls only at 10 µM | hit rate 20% among 490;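 active means KCNQ1 current drop exceeding 3 SD of negative control wells, seen in both duplicate runs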;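 further: steady state current during a 2 s step from -80 to +40 mV; negative values mean current inhibition and positive values mean potentiation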
KCNQ2 spec – KCNQ2 channel inhibition, selectivity assay for KCNQ1 inhibitor project, cell-based; shares compounds with KCNQ1 inh; KCNQ2 cells, FluxOR thallium flux fluorescence; inhibition, % at 10 µM; hit rate 71% among 1,600; AID 651746, 2012;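 active means mean percent inhibition of the KCNQ2 thallium signal more than 5 SD above the buffer-only control wells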;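 further: KCNQ2 expressed in CHO cells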
KCNQ1 KCNE1 spec – KCNQ1/KCNE1 channel inhibition, selectivity assay for KCNQ1 inhibitor project, CHO-K1 cells, thallium flux, FluxOR. shares compounds with KCNQ1 inh. FluxOR thallium flux fluorescence. inhibition, % at 10 µM. hit rate 77% among 1,600. AID 652147, 2013;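 active means mean percent inhibition of duplicate wells above the buffer-only control mean plus 3 SD of those controls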
Hits are given with their value; i = inactive; nt = not tested or not shown; + = active, no number. Only some compounds are listed: those with a hit (about 3.7% of all), similar ones and a draw of the others.

SMILES | KCNQ1 pot | Kir21 block | KCNK9 block | KCNK3 block | KCNQ1 inh | hERG rescue | KCNQ1 inh valid | CHO KCNQ1 ctr | KCNQ2 spec | KCNQ1 KCNE1 spec | others
O=S(=O)(NCCC1=CCCCC1)c1ccc(OC(F)(F)F)cc1 | i | i | i | i | 6 | i | 56 | i | 68% | 58%
Cc1ccc(-c2n[nH]c(=S)n2/N=C/c2ccc(C)o2)cc1 | i | i | i | i | 6 | i | i | i | i | i
COc1ccc(NC(=O)C2CC(=O)N(c3ccccc3Cl)C2)c(OC)c1 (stereo not drawn) | i | i | i | i | i | i | nt | nt | nt | nt
O=C1C=C(c2cccc3c2sc2ccccc23)C[C@@H](c2ccc(Cl)cc2)C1 | nt | nt | nt | i | nt | nt | nt | nt | nt | nt
Fc1ccccc1N1CCN(c2nc3ccccc3n3nnnc23)CC1 | i | i | i | i | 7 | i | 76 | i | 71% | 84%
COc1cc(/C=C(\NC(C)=O)C(=O)Nc2ccc(NC(C)=O)cc2)ccc1OC(C)=O | i | i | i | i | i | i | nt | nt | nt | nt
CCN(CC)CCN(C(=O)c1ccc2ncsc2c1)c1nc2cc3c(cc2s1)OCO3 | i | i | i | i | 10 | i | 92.0 | i | 88.7% | 120.0% | KCNQ1 ephys val=+
CC1(C)CCN2CCC(C)(C)c3c(O)ccc1c32 | i | i | i | i | 11 | i | 70 | i | 62% | 58%
CN(C)S(=O)(=O)c1ccc(N2CCCC2)c(C(=O)NNC(=O)COc2ccc(Cl)cc2)c1 | i | i | i | i | i | i | nt | nt | nt | nt
C/C(=N\NC(=O)C1CCCC1)c1ccc(Cl)cc1Cl | i | i | i | i | i | i | nt | nt | nt | nt
COc1ccc(N/C=C2\CCc3ccccc3C2=O)cc1 | i | i | i | i | 6 | i | 50 | i | 112% | 114%
COc1ccc(/C=N/NC(=O)CC#N)cc1Oc1nc(Cl)ncc1F | i | i | i | i | i | i | nt | nt | nt | nt
c1cn(-c2ccc(-c3ccnc4ncnn34)cc2)cn1 | i | i | i | i | i | i | nt | nt | nt | nt
CC(C)(C)NC(=O)COC(=O)CCC(=O)c1cccs1 | i | i | i | i | i | i | nt | nt | nt | nt
CCOC(=O)C1CCN(S(=O)(=O)c2ccc3[nH]c4c(c3c2)CCCC4)CC1 | i | i | i | i | 6 | i | 102 | i | 67% | 102% | KCNQ1 ephys val=+
S=C(NCc1ccncc1)Nc1ccc(Cl)c(Cl)c1 | i | i | i | i | 6 | i | 33.0 | i | i | i
O=c1[nH][nH]c(-c2ccccc2O)c1C(C[N+](=O)[O-])c1ccc(Br)cc1 (stereo not drawn) | i | i | i | i | i | i | nt | nt | nt | nt
Cc1cc(OCC(=O)Nc2ccc(N3CCN(C)CC3)cc2)ccc1Cl | i | i | i | i | i | i | nt | nt | nt | nt
Cc1nc(C)n(CC(O)COc2ccc3ccccc3c2)n1 (stereo not drawn) | i | i | i | i | i | i | nt | nt | nt | nt
COC(C(=O)Nc1ccnn1C1CCN(Cc2ccc(C)s2)CC1)c1ccccc1 (stereo not drawn) | i | i | i | i | i | i | nt | nt | nt | nt
Cc1cc(C)c2cc(C(=O)Nc3ccccc3)[nH]c2c1 | i | i | i | i | i | i | nt | nt | nt | nt
CC(=O)Nc1nc(S(=O)(=O)c2ccc(C)cc2)c(Cl)s1 | i | i | i | i | i | i | nt | nt | nt | nt
COc1ccc(CCNc2nc(N3CCCCC3)nc(N3CCCCC3)n2)cc1OC | i | i | i | i | 6 | i | 106 | 0.37 | 123% | +
CC(=O)Oc1cccc(Nc2ncnc3ccccc23)c1 | i | i | i | i | i | i | nt | nt | nt | nt
O=C(Nc1ccccc1N1CCOCC1)c1ccccc1NS(=O)(=O)c1ccc(F)c(F)c1 | i | i | i | i | 7 | i | 59 | i | 74% | i
SMILES | KCNQ1 pot | Kir21 block | KCNK9 block | KCNK3 block | KCNQ1 inh | hERG rescue | KCNQ1 inh valid | CHO KCNQ1 ctr | KCNQ2 spec | KCNQ1 KCNE1 spec | others
COC(=O)c1sccc1NC(=S)N1CCC(C)CC1 | i | i | i | i | i | i | nt | nt | nt | nt
Cn1nccc1C(=O)NC1CCCc2c1cnn2-c1ccc(C(C)(C)C)cc1 (stereo not drawn) | i | i | i | i | 9 | i | 94.5 | i | 92.7% | 43.0% | KCNQ1 ephys val=i
CCOC(=O)c1oc2ccc(S(=O)(=O)n3nc(-c4cc(OC)c(OC)c(OC)c4)cc3N)cc2c1C | i | i | i | i | 7 | i | 62 | i | 71% | 110%
Cc1ccc2cc(CN(CCN(C)C)C(=S)Nc3ccccc3)c(=O)[nH]c2c1C | i | i | i | i | 7 | 12 | 56 | i | i | 86%
Cc1ccc(C(c2cc(Br)ccc2O)N2CCSCC2)cc1 (stereo not drawn) | i | i | i | i | 7 | i | 122 | i | 107% | 136%
C=CCn1c(=N)n(CC(O)COc2ccccc2OC)c2ccccc21 (stereo not drawn) | i | i | i | i | i | i | nt | nt | nt | nt
O=C(CNCCC1=CCCCC1)Nc1ccccc1N1CCCCC1 | i | i | i | i | 8 | i | 132.0 | 0.371 | 110.3% | 179.0%
CCCn1nc(NC(=O)c2cccs2)c2cc3cccc(C)c3nc21 | i | i | i | i | 7 | i | 158 | 0.32 | i | +
OC(CN1CCCCC1)c1ccc2c3c(cccc13)CC2 (stereo not drawn) | nt | nt | nt | i | nt | nt | nt | nt | nt | nt
CN(C)CC(C)(C)CNC(C(=O)Nc1ccc(Cl)cc1C(F)(F)F)c1ccccc1 (stereo not drawn) | i | i | i | i | i | i | nt | nt | nt | nt
CN(c1ccc(OCC(=O)NCCc2ccccc2)cc1)S(=O)(=O)c1ccc(Cl)cc1 | i | i | i | i | i | i | nt | nt | nt | nt
O=C(CCNC(=O)c1ccc(Cl)cc1)Nc1ccccc1N1CCCC1 | i | i | i | i | i | i | nt | nt | nt | nt
